In data set [1] the target is T1, Somatostatin receptor type 2 (Homo sapiens, UniProt P30874). The experiment in a line: Displacement of I125-somatostatin-14 from human SST2 expressed in CHO cells after 3 hrs by scintillation counting. Format: cell-based.
Data set [2] addresses T1, Somatostatin receptor type 2. In words: Agonist activity at human SST2 expressed in CHO cells assessed as inhibition of forskolin-stimulated cAMP release after 40 mins by luminescence assay. Format: functional, cell-based.
A short description of data set [3]: Plasma clearance in rat at 2 mg/kg, iv and 10 mg/kg, po. Format: ADME, organism-based.
The species named for data set [4] is Homo sapiens. The experiment in a line: Selectivity for human SST2 over human SST1. A digest of the protocol: (§1)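 Human sst1, sst2, sst3, sst4 or sst5 stably expressed in CHO cells; membrane displacement of 0.1 nM 125I-somatostatin-14 by compound 0-10000 nM, 30 min tracer preincubation then 3 h at room temperature, filtration and scintillation counting; selectivity taken from the binding values across subtypes.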

Data set [5] in a line: Volume of distribution at steady state in rat at 2 mg/kg, iv and 10 mg/kg, po. The data set is classed as ADME, organism-based. The following applies: in vivo, read-out: Vdss.
A short description of data set [6]: Half life in rat at 2 mg/kg, iv and 10 mg/kg, po. The data set is classed as ADME, organism-based. As to conditions: in vivo.
A short description of data set [7]: Oral bioavailability in rat at 2 mg/kg, iv and 10 mg/kg, po iv. The data set is classed as ADME, organism-based. The following applies: in vivo.
The species entered for data set [8] is Homo sapiens. In words: Selectivity for human SST2 over human SST5. Put shortly: as §1
Data set [9] is filed under the species Homo sapiens. In words: Selectivity for human SST2 over human SST3. Put shortly:
as §1

For data set [10], the target named is T2, Gonadotropin-releasing hormone receptor (Homo sapiens, UniProt P30968).
T2 sequence (P30968 whole entry): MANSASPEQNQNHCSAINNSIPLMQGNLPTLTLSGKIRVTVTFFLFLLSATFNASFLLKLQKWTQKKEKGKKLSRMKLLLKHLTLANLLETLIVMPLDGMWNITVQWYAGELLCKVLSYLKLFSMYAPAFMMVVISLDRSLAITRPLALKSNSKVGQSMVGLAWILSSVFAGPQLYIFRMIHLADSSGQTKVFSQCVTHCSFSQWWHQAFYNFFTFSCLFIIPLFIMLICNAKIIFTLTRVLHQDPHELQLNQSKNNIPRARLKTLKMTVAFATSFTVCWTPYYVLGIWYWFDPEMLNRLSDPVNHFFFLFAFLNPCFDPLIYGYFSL
In words: Antagonist activity at GnRH receptor by GnRH. Format: functional.

Data set [11] has as its system Rattus norvegicus. In words: Inhibition of secretagogue-induced growth hormone release in iv dosed Wistar rat plasma after 50 mins before secretagogue challenge measured after every 5 to 15 mins. Format: functional, organism-based. A digest of the protocol:
(§2)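 Female Wistar rats (200-250 g) with jugular and carotid cannulas, pentobarbital-anesthetized (50 mg/kg ip); vehicle or compound given iv via jugular cannula, GH secretagogue (10 μg/kg iv) 50 min later.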

Data set [12] is described as follows: Volume of distribution at steady state in rat at 2 mg/kg, iv and 5 mg/kg, po. The data set is classed as ADME, organism-based. The following applies: in vivo, read-out: Vdss.
Data set [13] is described as follows: Plasma clearance in dog at 0.125 mg/kg, iv. Set-up: dose 0.125 mg/kg, route intravenous. Format: ADME, organism-based, Canis lupus familiaris. A digest of the protocol: (§3)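 Dog PK after 0.125 mg/kg iv; plasma clearance (mL/min/kg), half-life (h) and steady-state volume of distribution (L/kg).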
Data set [14] relates to Rattus norvegicus. The experiment in a line: Antiangiogenic activity against laser-induced choroidal neovascularization rat model assessed as reduction in neovascular lesion area at 15 ug, intraocular administered once every 4 days. Format: functional. Set-up: scale not given: the % may be the effect or the level left. Put shortly:
(§4)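 Laser-induced choroidal neovascularization in male Brown Norway rats (175-225 g). After lasering and topical 0.5% proparacaine, 5 μL vehicle (5% ethanol in PBS) or compound injected intravitreally 3 mm posterior to iris on days 0, 4 and 8; neovascular lesion area measured.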

A short description of data set [15]: Volume of distribution at steady state in dog at 0.125 mg/kg, iv. Format: ADME, organism-based, Canis lupus familiaris. Further details: dose 0.125 mg/kg, route intravenous. The following applies: in vivo, read-out: Vdss. A digest of the protocol: as §3
A short description of data set [16]: Half life in dog at 0.125 mg/kg, iv. Format: ADME, organism-based, Canis lupus familiaris. Set-up: dose 0.125 mg/kg, route intravenous. As to conditions: in vivo. A digest of the protocol:
as §3

Data set [17] relates to Rattus norvegicus. In words: Inhibition of secretagogue-induced growth hormone release in Wistar rat assessed as reduction in plasma growth hormone area under the curve at 0.2 mg/kg, iv treated 50 mins before secretagogue challenge measured after every 5 to 15 mins. Format: functional. Further details: scale not given: the % may be the effect or the level left. Put shortly: as §2

Data set [18] is described as follows: Half life in rat at 2 mg/kg, iv and 5 mg/kg, po. Format: ADME, organism-based. As to conditions: in vivo.
A short description of data set [19]: Aqueous solubility of the compound. The following applies: buffer. The data set is classed as physicochemical.
The nature of data set [20]: Plasma clearance in rat at 2 mg/kg, iv and 5 mg/kg, po. The data set is classed as ADME, organism-based.
The test system of data set [21] is Rattus norvegicus. The experiment in a line: Inhibition of secretagogue-induced growth hormone release in Wistar rat assessed as reduction in plasma growth hormone area under the curve at 2 mg/kg, iv treated 50 mins before secretagogue challenge measured after every 5 to 15 mins. The data set is classed as functional. Further details: scale not given: the % may be the effect or the level left. Put shortly: as §2

The test system of data set [22] is Rattus norvegicus. The experiment in a line: Antiangiogenic activity against laser-induced choroidal neovascularization rat model assessed as reduction in neovascular lesion area at 5 ug, intraocular administered once every 4 days. The data set is classed as functional. Set-up: scale not given: the % may be the effect or the level left. A digest of the protocol: as §4

Data set [23] is described as follows: Oral bioavailability in rat at 2 mg/kg, iv and 5 mg/kg, po. The data set is classed as ADME, organism-based. As to conditions: in vivo.
The subject of data set [24] is Rattus norvegicus. The experiment in a line: Antiangiogenic activity against laser-induced choroidal neovascularization rat model assessed as reduction in neovascular lesion area, intraocular administered once every 4 days. As to conditions: Eye. The data set is classed as functional, organism-based. A digest of the protocol:
as §4

A short description of data set [25]: Volume of distribution at steady state in dog at 2 mg/kg, iv and 10 mg/kg, po. The data set is classed as ADME, organism-based, Canis lupus familiaris. The following applies: in vivo, read-out: Vdss.
Data set [26] in a line: Half life in dog at 2 mg/kg, iv and 10 mg/kg, po. The data set is classed as ADME, organism-based, Canis lupus familiaris. The following applies: in vivo.
A short description of data set [27]: Plasma clearance in dog at 2 mg/kg, iv and 10 mg/kg, po. The data set is classed as ADME, organism-based, Canis lupus familiaris.

T1 sequence (P30874 whole entry): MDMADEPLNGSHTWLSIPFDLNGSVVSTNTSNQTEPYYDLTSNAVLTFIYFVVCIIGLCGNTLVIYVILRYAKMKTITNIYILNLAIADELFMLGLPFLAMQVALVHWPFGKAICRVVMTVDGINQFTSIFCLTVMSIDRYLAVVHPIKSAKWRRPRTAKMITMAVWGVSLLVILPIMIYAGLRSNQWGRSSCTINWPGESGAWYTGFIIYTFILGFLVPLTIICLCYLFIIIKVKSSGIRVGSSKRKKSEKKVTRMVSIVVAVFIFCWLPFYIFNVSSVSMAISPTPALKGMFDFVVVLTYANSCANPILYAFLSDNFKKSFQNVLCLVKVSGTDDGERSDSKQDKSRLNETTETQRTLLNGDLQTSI

With `OCc1cccc(-c2ccc3ncc(-c4cccc(CO)c4)c(OCC[C@H]4CCCCN4)c3c2)c1`, the affinity in [1] corresponds to a Ki of 0.13 nM. Besides, the half-inhibitory concentration (IC50) in data set [2] turned out to be 11 nM.

In the case of `COc1ccc(-c2cc3c(OCC[C@H]4CCCCN4)c(-c4cc(C)cc(C)c4)cnc3cc2Cl)cn1`, in data set [1], the affinity, expressed as Ki, was 0.65 nM. Also, the IC50 in [2] was 50 nM.

`Cc1cc(C)cc(-c2cnc3cc(Cl)c(-c4cccc(O)c4)cc3c2OCC[C@H]2CCCCN2)c1` came in with a Ki in [1] of 0.037 nM. Also, in [2], the IC50 amounted to 1.1 nM.

As for `Cc1cc(C)cc(-c2cnc3cc(Cl)c(-c4cnn(C)c4)cc3c2OCC[C@H]2CCCCN2)c1`, in [3], the clearance worked out at 14 mL/min/kg. For the same molecule, the fold change (FC) in the data set listed under Homo sapiens [4], in the data set filed under Homo sapiens [8] and in the data set listed under Homo sapiens [9] was > 1000 each time. Moreover, the Vd in data set [5] is 3.1 L/kg. Further, the half-life in data set [6] was 3.7 h. This molecule also came in with a bioavailability in data set [7] of 27%.

Take `Cc1cc(C)cc(-c2cnc3cc(Cl)c(-c4ccc(CO)cc4)cc3c2OCC[C@H]2CCCCN2)c1`: the affinity in data set [1] corresponds to a Ki of 0.1 nM. In data set [2], the IC50 is 13 nM.

Turning to `Cc1cc(C)cc(-c2cnc3cc(Cl)c(-c4ccc(F)nc4)cc3c2OCC[C@H]2CCCCN2)c1`, in data set [1], affinity was put at a Ki of 0.12 nM. The IC50 in data set [2] is 4.7 nM.

Turning to `Cc1cc(C)cc(-c2cnc3cc(Cl)c(-c4cccc(C(N)=O)c4)cc3c2OCCCN)c1`, the affinity in [1] corresponds to a Ki of 0.08 nM. Further, in [2], the IC50 was found to be 0.38 nM.

In the case of `Cc1cc(C)cc(-c2c(OCCC3CCCCN3)c3cc(-c4ccncn4)c(Cl)cc3[nH]c2=O)c1` (configuration not stated), it took 3.2 nM to reach half-maximal inhibition in data set [10] (IC50). Further, the Ki in data set [1] is 1400 nM.

Consider `Cc1cc(C)cc(-c2cnc3cc(Cl)c(-c4cccc(C(N)=O)c4)cc3c2OCC[C@H]2CCCCN2)c1`, for which, in data set [1], the affinity, expressed as Ki, was 0.038 nM. Besides, in data set [2], the IC50 was 0.39 nM.

`Cc1cc(C)cc(-c2c(OCC[C@H]3CCCCN3)c3cc(-c4ccc(F)cc4)c(Cl)cc3[nH]c2=O)c1` showed a Ki in data set [1] of 1.5 nM.

Molecule `Cc1cc(C)cc(-c2cnc3cc(Cl)c(-c4ccc(Cl)nc4)cc3c2OCC[C@H]2CCCCN2)c1` returned a Ki in data set [1] of 0.13 nM. Moreover, the IC50 in data set [2] was 11 nM.

In turn, `Cn1cc(-c2cc3c(OCC[C@H]4CCCCN4)c(-c4cccc(CO)c4)cnc3cc2Cl)cn1` came in with a Ki in data set [1] of 0.13 nM. Besides, the IC50 in data set [2] is 8.3 nM.

As for `Cc1cc(C)cc(-c2cnc3cc(Cl)c(-c4cccc(O)c4)cc3c2OCCCN)c1`, in the data set on Rattus norvegicus [11], the inhibition entry is “Dose-dependent effect”. Also, the Vd in data set [12] was 9.4 L/kg; in data set [15] it was 5.7 L/kg. For the same molecule, the clearance is 7.1 mL/min/kg in data set [13] and 52 mL/min/kg in data set [20]. For the same molecule, the Activity is 53% in the data set on Rattus norvegicus [14]; 38% with Rattus norvegicus [17]; 91% with Rattus norvegicus [21]; 35% with Rattus norvegicus [22]; “Dose-dependent effect” with Rattus norvegicus [24]. Also, the half-life in data set [16] was 11 h; in [18], 2.9 h. Besides, the solubility entry in [19] is “Insoluble”. Further, the Ki in data set [1] amounted to 0.025 nM. The IC50 in data set [2] was determined as 4.8 nM. The molecule further had a bioavailability in data set [23] of 17%.

As for `Cc1cc(C)cc(-c2cnc3cc(Cl)c(-c4ccncc4)cc3c2OCC[C@H]2CCCCN2)c1`, the Ki in data set [1] was found to be 0.11 nM. Further, the half-maximal inhibitory concentration (IC50) in data set [2] is 20 nM.

On to `Cc1cc(C)cc(-c2cnc3cc(Cl)c(-c4ccc(N)nc4)cc3c2OCC[C@H]2CCCCN2)c1`, for which, in data set [1], the affinity corresponds to a Ki of 0.6 nM. Further, the IC50 in data set [2] came to 34 nM.

With `Cc1cc(C)cc(-c2cnc3cc(Cl)c(-c4ccc(O)cc4)cc3c2OCC[C@H]2CCCCN2)c1`, the Ki in data set [1] was 0.08 nM. In addition, in data set [2], the half-maximal inhibitory concentration (IC50) is 0.38 nM.

Consider `Cc1cc(C)cc(-c2cnc3cc(Cl)c(-c4ccc(=O)[nH]c4)cc3c2OCC[C@H]2CCCCN2)c1`, for which the fold change (FC) in the data set listed under Homo sapiens [4], in the data set filed under Homo sapiens [8] and in the data set filed under Homo sapiens [9] was > 1000 throughout. Besides, in data set [1], the Ki came out at 0.27 nM. The half-inhibitory concentration (IC50) in data set [2] is 0.29 nM. For the same molecule, the Vd in data set [25] came out at 0.094 L/kg. Moreover, the half-life in [26] was 0.55 h. In [27], this molecule came in with a clearance of 5 mL/min/kg.

In data set [10], `Cc1cc(C)cc(-c2cnc3cc(Cl)c(C(=O)Nc4ccncn4)cc3c2OCC[C@H]2CCCCN2)c1` registered an IC50 of 2440 nM. The Ki in data set [1] is 20 nM.

For the molecule `Cc1cc(C)cc(-c2cnc3cc(Cl)c(-c4cccnc4)cc3c2OCC[C@H]2CCCCN2)c1`, the Ki in [1] was found to be 0.13 nM. Moreover, the IC50 in data set [2] is 8.3 nM.

Broadly, the Ki is a measure of affinity in units of concentration, obtained from inhibition or displacement. As usually defined, the IC50 is the midpoint of a concentration-inhibition curve. For orientation: half-life means how long it takes for the measured level to halve. By bioavailability is commonly meant dose-corrected exposure relative to a reference, in per cent.

Values taken from ChEMBL document CHEMBL1764995, “Design, synthesis, and evaluation of novel 3,6-diaryl-4-aminoalkoxyquinolines as selective agonists of somatostatin receptor subtype 2” (J Med Chem, 2011).
